What was measured:
Format in all cases: functional
Mus musculus [1] = assay: Analgesic activity in Swiss mouse assessed as increase in reaction time at 20 mg/kg, po after 30 mins by Eddy's hot plate technique
Method in brief: (§1)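 Swiss mice of either sex, 25–35 g, placed one at a time on a hot plate held at 55 °C. End point is paw licking or jumping, whichever comes first, with a 15 s cut-off to avoid paw injury. Reaction time is recorded and reported as percent increase in reaction time.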

Mus musculus [2] = assay: Analgesic activity in Swiss mouse assessed as increase in reaction time at 20 mg/kg, po after 60 mins by Eddy's hot plate technique; method in brief: as §1
Mus musculus [3] = assay: Analgesic activity in Swiss mouse assessed as increase in reaction time at 20 mg/kg, po after 90 mins by Eddy's hot plate technique; method in brief: as §1
Candida albicans [4] = assay: Antifungal activity against Candida albicans at 10 ug/ml by paper disc method; details: read-out: IZ
Candida albicans [5] = assay: Antifungal activity against Candida albicans at 20 ug/ml by paper disc method; details: read-out: IZ
Candida albicans [6] = assay: Antifungal activity against Candida albicans at 30 ug/ml by paper disc method; details: read-out: IZ
Aspergillus niger [7] = assay: Antifungal activity against Aspergillus niger at 10 ug/ml by paper disc method; details: read-out: IZ
Aspergillus niger [8] = assay: Antifungal activity against Aspergillus niger at 20 ug/ml by paper disc method; details: read-out: IZ
Aspergillus niger [9] = assay: Antifungal activity against Aspergillus niger at 30 ug/ml by paper disc method; details: read-out: IZ
Escherichia coli [10] = assay: Antibacterial activity against Escherichia coli at 10 ug/ml by agar plate diffusion technique; details: read-out: IZ
Escherichia coli [11] = assay: Antibacterial activity against Escherichia coli at 20 ug/ml by agar plate diffusion technique; details: read-out: IZ
Escherichia coli [12] = assay: Antibacterial activity against Escherichia coli at 30 ug/ml by agar plate diffusion technique; details: read-out: IZ
Pseudomonas aeruginosa [13] = assay: Antibacterial activity against Pseudomonas aeruginosa at 10 ug/ml by agar plate diffusion technique; details: read-out: IZ
Pseudomonas aeruginosa [14] = assay: Antibacterial activity against Pseudomonas aeruginosa at 20 ug/ml by agar plate diffusion technique; details: read-out: IZ
Pseudomonas aeruginosa [15] = assay: Antibacterial activity against Pseudomonas aeruginosa at 30 ug/ml by agar plate diffusion technique; details: read-out: IZ
Bacillus subtilis [16] = assay: Antibacterial activity against Bacillus subtilis at 10 ug/ml by agar plate diffusion technique; details: read-out: IZ
Bacillus subtilis [17] = assay: Antibacterial activity against Bacillus subtilis at 20 ug/ml by agar plate diffusion technique; details: read-out: IZ
Bacillus subtilis [18] = assay: Antibacterial activity against Bacillus subtilis at 30 ug/ml by agar plate diffusion technique; details: read-out: IZ
Staphylococcus aureus [19] = assay: Antibacterial activity against Staphylococcus aureus at 10 ug/ml by agar plate diffusion technique; details: read-out: IZ
Staphylococcus aureus [20] = assay: Antibacterial activity against Staphylococcus aureus at 20 ug/ml by agar plate diffusion technique; details: read-out: IZ
Staphylococcus aureus [21] = assay: Antibacterial activity against Staphylococcus aureus at 30 ug/ml by agar plate diffusion technique; details: read-out: IZ
Rattus norvegicus [22] = assay: Antiinflammatory activity in Wistar Albino rat assessed as inhibition of carrageenan-induced paw oedema at 20 mg/kg after 1 hr relative to control
Method in brief: (§2)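 Wistar albino rats, 150–200 g, six per group, dosed orally with a 20 mg/kg suspension; control gets 0.1 ml 1% gum acacia. After 30 min, 0.1 ml 1% carrageenan in saline is injected subplantar into the right hind paw. Paw volume is read by plethysmograph at 0–4 h. Inhibition = 100(1 − Vtest/Vcontrol) on mean volume increase.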

Rattus norvegicus [23] = assay: Antiinflammatory activity in Wistar Albino rat assessed as inhibition of carrageenan-induced paw oedema at 20 mg/kg after 2 hrs relative to control; method in brief: as §2
Rattus norvegicus [24] = assay: Antiinflammatory activity in Wistar Albino rat assessed as inhibition of carrageenan-induced paw oedema at 20 mg/kg after 3 hrs relative to control; method in brief: as §2
Rattus norvegicus [25] = assay: Antiinflammatory activity in Wistar Albino rat assessed as inhibition of carrageenan-induced paw oedema at 20 mg/kg after 4 hrs relative to control; method in brief: as §2

| SMILES | Activity (Mus musculus [1]) | Activity (Mus musculus [2]) | Activity (Mus musculus [3]) | zone of inhibition at 10 µg/mL (Candida albicans [4]) | zone of inhibition at 20 µg/mL (Candida albicans [5]) | zone of inhibition at 30 µg/mL (Candida albicans [6]) | zone of inhibition at 10 µg/mL (Aspergillus niger [7]) | zone of inhibition at 20 µg/mL (Aspergillus niger [8]) | zone of inhibition at 30 µg/mL (Aspergillus niger [9]) | zone of inhibition at 10 µg/mL (Escherichia coli [10]) | zone of inhibition at 20 µg/mL (Escherichia coli [11]) | zone of inhibition at 30 µg/mL (Escherichia coli [12]) | zone of inhibition at 10 µg/mL (Pseudomonas aeruginosa [13]) | zone of inhibition at 20 µg/mL (Pseudomonas aeruginosa [14]) | zone of inhibition at 30 µg/mL (Pseudomonas aeruginosa [15]) | zone of inhibition at 10 µg/mL (Bacillus subtilis [16]) | zone of inhibition at 20 µg/mL (Bacillus subtilis [17]) | zone of inhibition at 30 µg/mL (Bacillus subtilis [18]) | zone of inhibition at 10 µg/mL (Staphylococcus aureus [19]) | zone of inhibition at 20 µg/mL (Staphylococcus aureus [20]) | also measured |
| --- | --- | --- | --- | --- | --- | --- | --- | --- | --- | --- | --- | --- | --- | --- | --- | --- | --- | --- | --- | --- | --- |
| Cc1occc1-c1nnc2sc(-c3ccnc(Cl)c3)nn12 | 6.04% | 11.35% | 20.34% | 7.26 mm | 14 mm | 21.9 mm | 7.38 mm | 14.3 mm | 20.7 mm | 7.48 mm | 14.8 mm | 20.2 mm | 7.79 mm | 13.8 mm | 20.6 mm | 7.82 mm | 14.6 mm | 20.4 mm | 7.82 mm | 14.7 mm | zone of inhibition at 30 µg/mL (Staphylococcus aureus [21]): 19.2 mm; inhibition in vivo at 20 mg/kg (Rattus norvegicus [22]): 10.1%; inhibition in vivo at 20 mg/kg (Rattus norvegicus [23]): 15.3%; inhibition in vivo at 20 mg/kg (Rattus norvegicus [24]): 24.1%; inhibition in vivo at 20 mg/kg (Rattus norvegicus [25]): 27.1% |
| Cc1occc1-c1nnc2n1NC(c1ccc[nH]1)S2 (stereo not given) | 7.14% | 17.45% | 23% | 5.24 mm | 9.16 mm | 14.8 mm | 5.1 mm | 9.42 mm | 13.2 mm | 5.11 mm | 8.42 mm | 15.7 mm | 6.67 mm | 12.3 mm | 14.7 mm | 5.33 mm | 10.7 mm | 16.3 mm | 4.6 mm | 8.12 mm | zone of inhibition at 30 µg/mL (Staphylococcus aureus [21]): 12.3 mm; inhibition in vivo at 20 mg/kg (Rattus norvegicus [22]): 13.7%; inhibition in vivo at 20 mg/kg (Rattus norvegicus [23]): 18.2%; inhibition in vivo at 20 mg/kg (Rattus norvegicus [24]): 20.3%; inhibition in vivo at 20 mg/kg (Rattus norvegicus [25]): 22.7% |
| COc1ccc(Cc2nnc3n2NC(c2ccc[nH]2)S3)cc1OC (stereo not given) | 7.6% | 12.65% | 21.06% | 4.7 mm | 8.12 mm | 13.1 mm | 4.68 mm | 9.12 mm | 12.2 mm | 4.48 mm | 7.18 mm | 14.2 mm | 7.33 mm | 11.7 mm | 13.3 mm | 4.32 mm | 8.32 mm | 12 mm | 4.02 mm | 7.64 mm | zone of inhibition at 30 µg/mL (Staphylococcus aureus [21]): 10.6 mm; inhibition in vivo at 20 mg/kg (Rattus norvegicus [22]): 13.2%; inhibition in vivo at 20 mg/kg (Rattus norvegicus [23]): 15.9%; inhibition in vivo at 20 mg/kg (Rattus norvegicus [24]): 17.7%; inhibition in vivo at 20 mg/kg (Rattus norvegicus [25]): 21.5% |
| COc1ccc(Cl)c(-c2nnc3n2NC(c2ccc[nH]2)S3)c1 (stereo not given) | 4.86% | 14.48% | 21.1% | 4.61 mm | 8.82 mm | 13.4 mm | 4.89 mm | 9.17 mm | 12.3 mm | 4.71 mm | 7.9 mm | 14.3 mm | 1.33 mm | 4.33 mm | 8 mm | 1.67 mm | 4 mm | 8.33 mm | 1.33 mm | 4.33 mm | zone of inhibition at 30 µg/mL (Staphylococcus aureus [21]): 8.33 mm; inhibition in vivo at 20 mg/kg (Rattus norvegicus [22]): 12.8%; inhibition in vivo at 20 mg/kg (Rattus norvegicus [23]): 15.2%; inhibition in vivo at 20 mg/kg (Rattus norvegicus [24]): 18.4%; inhibition in vivo at 20 mg/kg (Rattus norvegicus [25]): 20.6% |
| Cc1occc1-c1nnc2n1NC(c1cccn1C)S2 (stereo not given) | 7.55% | 16.8% | 21.96% | 4.5 mm | 8.06 mm | 13.2 mm | 4.93 mm | 8.08 mm | 13.7 mm | 4.11 mm | 7.19 mm | 12.1 mm | 4.36 mm | 7.9 mm | 13.2 mm | 4.52 mm | 7.48 mm | 11.4 mm | 4.42 mm | 6.23 mm | zone of inhibition at 30 µg/mL (Staphylococcus aureus [21]): 11.2 mm; inhibition in vivo at 20 mg/kg (Rattus norvegicus [22]): 14.6%; inhibition in vivo at 20 mg/kg (Rattus norvegicus [23]): 18.9%; inhibition in vivo at 20 mg/kg (Rattus norvegicus [24]): 21.5%; inhibition in vivo at 20 mg/kg (Rattus norvegicus [25]): 22.4% |
| Cc1occc1-c1nnc2n1NC(c1ccc([N+](=O)[O-])o1)S2 (stereo not given) | 5.34% | 15.68% | 26.85% | 5.89 mm | 11.1 mm | 15.8 mm | 5.48 mm | 10.4 mm | 15.3 mm | 5.78 mm | 11 mm | 16.9 mm | 6.12 mm | 11.8 mm | 17.1 mm | 6.25 mm | 11.5 mm | 17.2 mm | 6.11 mm | 11.5 mm | zone of inhibition at 30 µg/mL (Staphylococcus aureus [21]): 17.5 mm; inhibition in vivo at 20 mg/kg (Rattus norvegicus [22]): 15.6%; inhibition in vivo at 20 mg/kg (Rattus norvegicus [23]): 18.1%; inhibition in vivo at 20 mg/kg (Rattus norvegicus [24]): 22.8%; inhibition in vivo at 20 mg/kg (Rattus norvegicus [25]): 24.9% |
| COc1ccc2[nH]c(C)c(Cc3nn4c(Cc5ccc(OC)c(OC)c5)nnc4s3)c2c1 | 19.23% | 27.82% | 29.04% | 4.62 mm | 8.02 mm | 12.1 mm | 4.9 mm | 7.58 mm | 10.8 mm | 4.48 mm | 7.42 mm | 12.4 mm | 4.04 mm | 7.42 mm | 12.6 mm | 4.07 mm | 7.21 mm | 12.3 mm | 4.06 mm | 8.08 mm | zone of inhibition at 30 µg/mL (Staphylococcus aureus [21]): 12 mm; inhibition in vivo at 20 mg/kg (Rattus norvegicus [22]): 10.5%; inhibition in vivo at 20 mg/kg (Rattus norvegicus [23]): 16.2%; inhibition in vivo at 20 mg/kg (Rattus norvegicus [24]): 21.4%; inhibition in vivo at 20 mg/kg (Rattus norvegicus [25]): 28.4% |
